Structures can show the parent of a compound that is named as a salt.
Assays:
Cytochrome P450 2B1 [1] = molecular target: T1, Cytochrome P450 2B1 (Rattus norvegicus, UniProt P00176); experiment: Inhibition of Aminopyrine N-demethylase in Phenobarbitone-treated rats; conditions: read-out: I50
T1 sequence (P00176 whole entry): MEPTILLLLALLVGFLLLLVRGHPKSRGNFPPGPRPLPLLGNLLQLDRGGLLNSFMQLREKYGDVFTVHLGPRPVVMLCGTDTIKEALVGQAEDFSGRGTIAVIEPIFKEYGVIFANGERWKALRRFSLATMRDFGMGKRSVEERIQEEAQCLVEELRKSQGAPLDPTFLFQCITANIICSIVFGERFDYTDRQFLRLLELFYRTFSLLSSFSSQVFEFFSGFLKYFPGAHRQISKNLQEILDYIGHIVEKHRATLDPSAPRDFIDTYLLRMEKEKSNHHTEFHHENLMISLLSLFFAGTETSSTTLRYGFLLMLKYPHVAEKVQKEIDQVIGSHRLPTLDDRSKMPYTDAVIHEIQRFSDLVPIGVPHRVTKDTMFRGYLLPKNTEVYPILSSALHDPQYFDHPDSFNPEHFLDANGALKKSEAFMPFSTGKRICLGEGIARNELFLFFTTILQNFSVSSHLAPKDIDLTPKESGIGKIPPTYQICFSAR
In short: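 Hepatic microsomes from immature male Wistar rats dosed with PB 80 (mg/kg)/day ip for 3 days and starved 24 h. Prepared in 0.1 M potassium phosphate pH 7.4. Aminopyrine N-demethylation followed by formaldehyde formation. Results expressed as molar I50.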

[2] = molecular target: T2, aryl hydrocarbon hydroxylase (cytochrome P450 1A1) (Rattus norvegicus, UniProt P00185); experiment: Inhibition of Aryl hydrocarbon hydroxylase in phenobarbitone-treated rats; conditions: read-out: I50
T2 sequence (P00185 whole entry): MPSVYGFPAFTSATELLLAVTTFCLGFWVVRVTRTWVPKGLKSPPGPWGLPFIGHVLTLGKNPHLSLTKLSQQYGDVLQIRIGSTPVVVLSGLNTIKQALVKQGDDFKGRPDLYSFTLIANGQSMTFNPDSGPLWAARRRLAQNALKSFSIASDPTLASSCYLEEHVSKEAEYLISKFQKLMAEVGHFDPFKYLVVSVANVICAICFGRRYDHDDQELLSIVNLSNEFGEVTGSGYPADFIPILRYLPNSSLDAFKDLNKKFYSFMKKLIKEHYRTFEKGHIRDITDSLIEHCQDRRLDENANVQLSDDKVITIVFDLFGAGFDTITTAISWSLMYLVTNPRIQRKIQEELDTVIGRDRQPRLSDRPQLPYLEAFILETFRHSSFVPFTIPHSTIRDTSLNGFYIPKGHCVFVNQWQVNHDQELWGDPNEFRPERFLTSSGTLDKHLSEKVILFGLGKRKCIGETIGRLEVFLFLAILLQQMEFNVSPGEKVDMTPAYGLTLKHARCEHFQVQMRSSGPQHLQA
In short: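 Microsomes from immature male Wistar rats (100-150 g) given PB 80 (mg/kg)/day ip for 3 days, starved 24 h. Incubation: BP 285 nmol, MgCl2 3.0 μmol, NADPH 0.50 μmol, protein 1.2 mg, 0.1 M K phosphate pH 7.4, 3.0 mL. Run 10 min at 37 °C. Phenol fluorescence read at ex 396/em 522 nm. I50 by linear regression over five to eight inhibitor concentrations, mean of duplicates.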

[3] = molecular target: T3, cytochrome P450 (cytochrome P450 1A1) (Rattus norvegicus, UniProt P00185); experiment: Interaction with cytochrome P450 in 3-methylcholanthrene-induced rat hepatic microsomes; type: ADME, Liver; conditions: read-out: Ks
T3 sequence (P00185 whole entry): T2 sequence (P00185 whole entry)
In short: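 Hepatic microsomes from immature male Wistar rats given 3-MC (25 mg/kg in corn oil, ip, single dose) 3 days before sacrifice, starved 24 h. Optical difference spectra recorded at 1 mg/mL microsomal protein. Ks taken from abscissal intercept of double-reciprocal plot of ΔOD (peak-trough) vs concentration, five to eight concentrations, in duplicate.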

Cytochrome P450 2B1 [4] = molecular target: T1, Cytochrome P450 2B1; experiment: Interaction with cytochrome P450 in Phenobarbitone-induced rat hepatic microsomes; type: ADME, Liver; conditions: read-out: Ks
In short: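 Microsomes came from immature male Wistar rats dosed with phenobarbitone, 80 (mg/kg)/day ip for 3 days, and starved 24 h before sacrifice. Difference spectra recorded at 1 mg/mL microsomal protein. Ks obtained in duplicate from abscissal intercept of a double-reciprocal plot of ΔOD (peak-trough) against compound concentration, using five to eight concentrations.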

[5] = molecular target: T2, aryl hydrocarbon hydroxylase (cytochrome P450 1A1); experiment: Effect on Aryl hydrocarbon hydroxylase activity in 3-methylcolanthrene-induced rat liver microsomes at 4.3x10E-4M; type: ADME, Microsome; conditions: 3-methylcholanthrene-induced rat liver microsomes, read-out: Control
In short: (§1)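 Liver microsomes from immature male Wistar rats (100-150 g) given one 3-MC dose (25 mg/kg in corn oil, ip) 3 days before sacrifice, starved 24 h. Incubation: benzo[a]pyrene 357 nmol, MgCl2 3.0 μmol, NADPH 0.50 μmol, 1.2 mg protein, 0.1 M potassium phosphate pH 7.4 (3.0 mL), 6 min, 37 °C. Compound added from 0.07 N HCl or Me2SO-water stock at near-maximal solubility. Fluorescent phenols read ex 396/em 522 nm. Value is % of solvent control, mean of three determinations.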

[6] = Partition coefficient (logP); type: physicochemical; conditions: octanol/water
[7] = molecular target: T2, aryl hydrocarbon hydroxylase (cytochrome P450 1A1); experiment: Effect on Aryl hydrocarbon hydroxylase activity in 3-methylcolanthrene-induced rat liver microsomes at 3.6x10E-4M; type: ADME, Microsome; conditions: 3-methylcholanthrene-induced rat liver microsomes, read-out: Control
In short: (§2)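 Liver microsomes from immature male Wistar rats (100-150 g) given one 3-MC dose (25 mg/kg in corn oil, ip) 3 days before sacrifice, starved 24 h. Incubation: BP 357 nmol, MgCl2 3.0 μmol, NADPH 0.50 μmol, protein 1.2 mg, 0.1 M K phosphate pH 7.4, 3.0 mL final volume. Run 6 min at 37 °C. Fluorescent phenols read at ex 396/em 522 nm. Activity given as % of solvent control, mean of three determinations, at roughly maximum solubility.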

[8] = molecular target: T2, aryl hydrocarbon hydroxylase (cytochrome P450 1A1); experiment: Effect on Aryl hydrocarbon hydroxylase activity in 3-methylcolanthrene-induced rat liver microsomes at 2.3x10E-4M; type: ADME, Microsome; conditions: 3-methylcholanthrene-induced rat liver microsomes, read-out: Control; in short: as §2
Cytochrome P450 2B1 [9] = molecular target: T1, Cytochrome P450 2B1; experiment: Interaction (Ks) with cytochrome P450 in phenobarbitone-induced rat hepatic microsomes; type: ADME, Liver; conditions: read-out: Ks
In short: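 Difference spectra recorded with microsomes from PB-treated rats (80 (mg/kg)/day ip, 3 days) at 1 mg/mL microsomal protein. Ks obtained in duplicate from double-reciprocal plots of ΔOD (peak-trough) versus five to eight ligand concentrations, using the abscissal intercept.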

[10] = molecular target: T3, cytochrome P450 (cytochrome P450 1A1); experiment: Interaction (Ks) with cytochrome P450 in 3-methylcholanthrene-induced rat hepatic microsomes; type: ADME, Liver; conditions: read-out: Ks
In short: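 Optical difference spectra recorded with microsomes from 3-MC-treated rats (25 mg/kg in corn oil, ip, 3 days) at 1 mg/mL protein. Ks taken from the abscissal intercept of double-reciprocal plots of ΔOD (peak-trough) against five to eight compound concentrations, determined in duplicate.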

[11] = molecular target: T2, aryl hydrocarbon hydroxylase (cytochrome P450 1A1); experiment: Effect on Aryl hydrocarbon hydroxylase activity in 3-methylcolanthrene-induced rat liver microsomes at 5.0x10E-5M; type: ADME, Microsome; conditions: 3-methylcholanthrene-induced rat liver microsomes, read-out: Control; in short: as §2
[12] = molecular target: T2, aryl hydrocarbon hydroxylase (cytochrome P450 1A1); experiment: Effect on Aryl hydrocarbon hydroxylase activity in 3-methylcolanthrene-induced rat liver microsomes at 1.7x10E-4M; type: ADME, Microsome; conditions: 3-methylcholanthrene-induced rat liver microsomes, read-out: Control; in short: as §2
[13] = molecular target: T2, aryl hydrocarbon hydroxylase (cytochrome P450 1A1); experiment: Effect on Aryl hydrocarbon hydroxylase activity in 3-methylcolanthrene-induced rat liver microsomes at 5.9x10E-4M; type: ADME, Microsome; conditions: 3-methylcholanthrene-induced rat liver microsomes, read-out: Control; in short: as §2
[14] = molecular target: T2, aryl hydrocarbon hydroxylase (cytochrome P450 1A1); experiment: Effect on Aryl hydrocarbon hydroxylase activity in 3-methylcolanthrene-induced rat liver microsomes at 1.2x10E-3M; type: ADME, Microsome; conditions: 3-methylcholanthrene-induced rat liver microsomes, read-out: Control; in short: as §1
[15] = molecular target: T2, aryl hydrocarbon hydroxylase (cytochrome P450 1A1); experiment: Effect on Aryl hydrocarbon hydroxylase activity in 3-methylcolanthrene-induced rat liver microsomes at 8x10E-4M; type: ADME, Microsome; conditions: 3-methylcholanthrene-induced rat liver microsomes, read-out: Control; in short: as §1
[16] = molecular target: T2, aryl hydrocarbon hydroxylase (cytochrome P450 1A1); experiment: Effect on Aryl hydrocarbon hydroxylase activity in 3-methylcolanthrene-induced rat liver microsomes at 5.2x10E-5M; type: ADME, Microsome; conditions: 3-methylcholanthrene-induced rat liver microsomes, read-out: Control; in short: as §2

SMILES	IC50 (Cytochrome P450 2B1 [1])	IC50 [2]	Kd [3]	Kd (Cytochrome P450 2B1 [4])	logP [6]	further results
c1ccc(-c2c[nH]cn2)cc1	7.4 µM	33 µM	1.7 µM	1.1 µM	–	activity at 0.00043 M [5]: 83%
CCCCCc1nc2ccccc2[nH]1	50 µM	82 µM	–	–	3.85	activity at 0.00036 M [7]: 89%
Cc1nc2cc(C)c(C)cc2[nH]1	370 µM	170 µM	28 µM	100 µM	2.85	activity at 0.00023 M [8]: 77%
c1ccc2cc3[nH]cnc3cc2c1	53 µM	84 µM	–	–	–	Kd (Cytochrome P450 2B1 [9]): 15 µM; Kd [10]: 82 µM
CCc1nc2cc(C)c(C)cc2[nH]1	180 µM	110 µM	–	–	3.35	–
Cc1ccc2[nH]cnc2c1	–	–	–	62 µM	–	Kd [10]: 210 µM
CCCCCCCCCCCc1nc2ccccc2[nH]1	15 µM	18 µM	–	–	6.85	activity at 50 µM [11]: 103%
Cc1nc2ccccc2[nH]1	1080 µM	670 µM	510 µM	440 µM	1.85	–
CCCCCCCc1nc2ccccc2[nH]1	26 µM	24 µM	–	–	4.85	activity at 0.00017 M [12]: 93%
CCCc1nc2ccccc2[nH]1	300 µM	480 µM	–	–	2.85	activity at 0.00059 M [13]: 99%
CCc1nc2ccccc2[nH]1	670 µM	630 µM	–	–	2.35	–
c1ccc2[nH]cnc2c1 [BENZIMIDAZOLE]	980 µM	1100 µM	3200 µM	110 µM	1.35	activity at 0.0012 M [14]: 101%
Cc1cc2nc[nH]c2cc1C [DIMEDAZOL]	180 µM	97 µM	320 µM	62 µM	2.35	activity at 0.0008 M [15]: 69%
CCCC(C(=O)OCCN(CC)CC)(c1ccccc1)c1ccccc1 [PROADIFEN HYDROCHLORIDE]	8.2 µM	22 µM	–	–	–	activity at 52 µM [16]: 105%

Reference: ChEMBL document CHEMBL1122208, “Inhibitors of hepatic mixed-function oxidases. 4. Effects of benzimidazole and related compounds on aryl hydrocarbon hydroxylase activity from phenobarbitone and 3-methylcholanthrene induced rats” (J Med Chem, 1982)
